In ChEMBL document CHEMBL1144256, “Potent Kv1.3 inhibitors from correolide-modification of the C18 position” (Bioorg Med Chem Lett, 2005):

Legend:
[1] = target: T1, Potassium voltage-gated channel subfamily A member 3 (Homo sapiens, UniProt P22001); assay: Relative T cell IC50 compared to IC50 for correolide assay; assay type: functional, cell-based
Method in brief: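 Ratio of correolide IC50 to compound IC50 in the anti-CD3-stimulated human peripheral blood T cell proliferation assay; a larger value means greater potency.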

[2] = target: T1, Potassium voltage-gated channel subfamily A member 3; assay: Inhibition of voltage-gated potassium channel subunit Kv1.3 in chinese hamster ovary cells; assay type: functional, cell-based
Method in brief: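 Depolarization-induced ⁸⁶Rb⁺ efflux measured in CHO cells stably transfected with human Kv1.3 channel (Rb_Kv functional assay), with short compound incubation; IC50 reported.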

[3] = target: T1, Potassium voltage-gated channel subfamily A member 3; assay: Inhibitory activity against voltage-gated potassium channel subunit Kv1.3 of human T cells; assay type: functional, cell-based, T-cell
[4] = target: T1, Potassium voltage-gated channel subfamily A member 3; assay: Inhibitory activity against voltage-gated potassium channel subunit Kv1.3; assay type: functional

T1 sequence (P22001 whole entry): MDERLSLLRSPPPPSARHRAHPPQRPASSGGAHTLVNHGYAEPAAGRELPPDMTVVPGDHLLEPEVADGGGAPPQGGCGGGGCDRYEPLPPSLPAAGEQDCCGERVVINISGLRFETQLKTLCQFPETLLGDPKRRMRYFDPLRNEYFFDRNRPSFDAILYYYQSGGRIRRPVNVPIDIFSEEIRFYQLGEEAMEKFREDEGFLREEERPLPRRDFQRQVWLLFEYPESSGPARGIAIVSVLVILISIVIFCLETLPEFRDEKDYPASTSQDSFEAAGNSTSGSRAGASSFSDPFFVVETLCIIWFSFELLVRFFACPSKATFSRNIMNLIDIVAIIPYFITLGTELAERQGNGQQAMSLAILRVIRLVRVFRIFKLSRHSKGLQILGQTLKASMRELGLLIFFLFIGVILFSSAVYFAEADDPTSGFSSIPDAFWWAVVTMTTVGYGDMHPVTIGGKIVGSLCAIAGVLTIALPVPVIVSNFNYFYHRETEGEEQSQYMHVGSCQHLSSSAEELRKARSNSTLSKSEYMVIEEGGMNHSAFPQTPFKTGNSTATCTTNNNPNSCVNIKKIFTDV

SMILES	Ratio [1]	IC50 [2] [nM]	IC50 [3] [nM]	IC50 [4] [nM]
C=C1C[C@@]2(O)C3CC[C@]4(C)C([C@H](OC(C)=O)[C@H](OC(C)=O)[C@@]5([C@@H](C)OC(C)=O)COC(=O)C=CC45)[C@@]3(C)[C@H](OC(C)=O)[C@H](OC(C)=O)[C@@]2(C)C2(C(=O)OC)O[C@H]12 (stereo partly drawn) [CORRELOID]		100	184	
C=CC1(O)C(C)=C[C@@H](OC(C)=O)[C@@]2(C)C1CC[C@]1(C)C2[C@H](OC(C)=O)[C@H](OC(C)=O)[C@@]2([C@@H](C)OC(C)=O)COCC=CC12 (stereo partly drawn)		1810		
C=CC[C@H](CC1(O)C(C)=C[C@@H](OC(C)=O)[C@@]2(C)C1CC[C@]1(C)C2[C@H](OC(C)=O)[C@H](OC(C)=O)[C@@]2([C@@H](C)OC(C)=O)COCC=CC12)c1ccccc1OC (stereo partly drawn)	5.6	21	32.9	
CC(=O)O[C@H]1C2[C@@](C)(CCC3C(O)(CCC=C(C)C)C(C)=C[C@@H](OC(C)=O)[C@@]32C)C2C=CCOC[C@]2([C@@H](C)OC(C)=O)[C@H]1OC(C)=O (stereo partly drawn)		21		
C=C(CC1(O)C(C)=C[C@@H](OC(C)=O)[C@@]2(C)C1CC[C@]1(C)C2[C@H](OC(C)=O)[C@H](OC(C)=O)[C@@]2([C@@H](C)OC(C)=O)COCC=CC12)c1ccccc1[S+](C)[O-] (stereo in doubt; 35)		259		
CC(=O)O[C@H]1C2[C@@](C)(CCC3C(O)(CC(C)(C)c4ccccc4)C(C)=C[C@@H](OC(C)=O)[C@@]32C)C2C=CCOC[C@]2([C@@H](C)OC(C)=O)[C@H]1OC(C)=O (stereo partly drawn)	1	19	184	
C=C1C[C@@]2(O)C3CC[C@]4(C)C([C@H](OC(C)=O)[C@H](OC(C)=O)[C@@]5([C@@H](C)OC(C)=O)COCC=CC45)[C@@]3(C)[C@H](OC(C)=O)[C@H](OC(C)=O)[C@@]2(C)C2(C(=O)OC)O[C@H]12 (stereo partly drawn)				10
CC(=O)O[C@H]1C2[C@@](C)(CCC3C(O)(c4ccccc4)C(C)=C[C@@H](OC(C)=O)[C@@]32C)C2C=CCOC[C@]2([C@@H](C)OC(C)=O)[C@H]1OC(C)=O (stereo partly drawn)		2000		
C=C(CC1(O)C(C)=C[C@@H](OC(C)=O)[C@@]2(C)C1CC[C@]1(C)C2[C@H](OC(C)=O)[C@H](OC(C)=O)[C@@]2([C@@H](C)OC(C)=O)COCC=CC12)c1ccccc1S(=O)OC (stereo partly drawn)		352		
CCc1ccccc1[C@H](CC)CC1(O)C(C)=C[C@@H](OC(C)=O)[C@@]2(C)C1CC[C@]1(C)C2[C@H](OC(C)=O)[C@H](OC(C)=O)[C@@]2([C@@H](C)OC(C)=O)COCC=CC12 (stereo partly drawn)		12		
C=C(CC1(O)C(C)=C[C@@H](OC(C)=O)[C@@]2(C)C1CC[C@]1(C)C2[C@H](OC(C)=O)[C@H](OC(C)=O)[C@@]2([C@@H](C)OC(C)=O)COCC=CC12)c1ccccc1[S+](C)[O-] (stereo in doubt; 34)		145		
C=C(C[C@]1(O)C(C)=C[C@@H](OC(C)=O)[C@]2(C)C3[C@H](OC(C)=O)[C@H](OC(C)=O)[C@@]4([C@@H](C)OC(C)=O)COCC=CC4[C@]3(C)CCC21)c1ccccc1 (stereo partly drawn)	1.4	19	131	
CC(=O)O[C@H]1C2[C@@](C)(CCC3C(=O)C(C)=C[C@@H](OC(C)=O)[C@@]32C)C2C=CCOC[C@]2([C@@H](C)OC(C)=O)[C@H]1OC(C)=O (stereo partly drawn)				5600
CC(=O)O[C@H]1C2[C@@](C)(CCC3C(O)(C(C)Cc4ccccc4)C(C)=C[C@@H](OC(C)=O)[C@@]32C)C2C=CCOC[C@]2([C@@H](C)OC(C)=O)[C@H]1OC(C)=O (stereo partly drawn)		200		
C=C(CC1(O)C(C)=C[C@@H](OC(C)=O)[C@@]2(C)C1CC[C@]1(C)C2[C@H](OC(C)=O)[C@H](OC(C)=O)[C@@]2([C@@H](C)OC(C)=O)COCC=CC12)c1ccccc1SCC (stereo partly drawn)	5.8	17	31.7	
CC(=O)O[C@H]1C2[C@@](C)(CCC3C(O)(C[C@@H](C)c4ccccc4)C(C)=C[C@@H](OC(C)=O)[C@@]32C)C2C=CCOC[C@]2([C@@H](C)OC(C)=O)[C@H]1OC(C)=O (stereo partly drawn)	1.8	12	102	
C=C(CC1(O)C(C)=C[C@@H](OC(C)=O)[C@@]2(C)C1CC[C@]1(C)C2[C@H](OC(C)=O)[C@H](OC(C)=O)[C@@]2([C@@H](C)OC(C)=O)COCC=CC12)c1ccccc1SC (stereo partly drawn)	12.5	14	14.7	
C=CCCC1(O)C(C)=C[C@@H](OC(C)=O)[C@@]2(C)C1CC[C@]1(C)C2[C@H](OC(C)=O)[C@H](OC(C)=O)[C@@]2([C@@H](C)OC(C)=O)COCC=CC12 (stereo partly drawn)		664		
C=CCC1(O)C(C)=C[C@@H](OC(C)=O)[C@@]2(C)C1CC[C@]1(C)C2[C@H](OC(C)=O)[C@H](OC(C)=O)[C@@]2([C@@H](C)OC(C)=O)COCC=CC12 (stereo partly drawn)		143		
CCc1ccccc1[C@H](C)CC1(O)C(C)=C[C@@H](OC(C)=O)[C@@]2(C)C1CC[C@]1(C)C2[C@H](OC(C)=O)[C@H](OC(C)=O)[C@@]2([C@@H](C)OC(C)=O)COCC=CC12 (stereo partly drawn)	5	28	36.8	
CC(=O)O[C@H]1C2[C@@](C)(CCC3C(O)(C[C@H](C)c4ccccc4)C(C)=C[C@@H](OC(C)=O)[C@@]32C)C2C=CCOC[C@]2([C@@H](C)OC(C)=O)[C@H]1OC(C)=O (stereo partly drawn)	0.3	120	613	
C=C(CC1(O)C(C)=C[C@@H](OC(C)=O)[C@@]2(C)C1CC[C@]1(C)C2[C@H](OC(C)=O)[C@H](OC(C)=O)[C@@]2([C@@H](C)OC(C)=O)COCC=CC12)c1ccccc1CC (stereo partly drawn)	7.2	44	25.5	
C=CC[C@H](CC1(O)C(C)=C[C@@H](OC(C)=O)[C@@]2(C)C1CC[C@]1(C)C2[C@H](OC(C)=O)[C@H](OC(C)=O)[C@@]2([C@@H](C)OC(C)=O)COCC=CC12)c1ccccc1CC (stereo partly drawn)		48		
CCOc1ccccc1[C@H](C)CC1(O)C(C)=C[C@@H](OC(C)=O)[C@@]2(C)C1CC[C@]1(C)C2[C@H](OC(C)=O)[C@H](OC(C)=O)[C@@]2([C@@H](C)OC(C)=O)COCC=CC12 (stereo partly drawn)	15	37	12.3	

Second part, the molecule after the results:

Ratio [1]	IC50 [2] [nM]	IC50 [3] [nM]	IC50 [4] [nM]	SMILES
0.4	26	460		CC(=O)O[C@H]1C2[C@@](C)(CCC3C(O)(CCc4ccccc4)C(C)=C[C@@H](OC(C)=O)[C@@]32C)C2C=CCOC[C@]2([C@@H](C)OC(C)=O)[C@H]1OC(C)=O (stereo partly drawn)
6.3	28	29.2		CC[C@H](CC1(O)C(C)=C[C@@H](OC(C)=O)[C@@]2(C)C1CC[C@]1(C)C2[C@H](OC(C)=O)[C@H](OC(C)=O)[C@@]2([C@@H](C)OC(C)=O)COCC=CC12)c1ccccc1OC (stereo partly drawn)
2.3	34	80		CCOc1ccccc1CCC1(O)C(C)=C[C@@H](OC(C)=O)[C@@]2(C)C1CC[C@]1(C)C2[C@H](OC(C)=O)[C@H](OC(C)=O)[C@@]2([C@@H](C)OC(C)=O)COCC=CC12 (stereo partly drawn)
0.14	24	1310		COc1cccc(CCC2(O)C(C)=C[C@@H](OC(C)=O)[C@@]3(C)C2CC[C@]2(C)C3[C@H](OC(C)=O)[C@H](OC(C)=O)[C@@]3([C@@H](C)OC(C)=O)COCC=CC23)c1 (stereo partly drawn)
	31			CC(=O)Oc1ccccc1CCC1(O)C(C)=C[C@@H](OC(C)=O)[C@@]2(C)C1CC[C@]1(C)C2[C@H](OC(C)=O)[C@H](OC(C)=O)[C@@]2([C@@H](C)OC(C)=O)COCC=CC12 (stereo partly drawn)
3.6	11	51.1		C=C(CC1(O)C(C)=C[C@@H](OC(C)=O)[C@@]2(C)C1CC[C@]1(C)C2[C@H](OC(C)=O)[C@H](OC(C)=O)[C@@]2([C@@H](C)OC(C)=O)COCC=CC12)c1ccccc1OC (stereo partly drawn)
	150			CC(=O)O[C@H]1C2[C@@](C)(CCC3C(O)(CCCc4ccccc4)C(C)=C[C@@H](OC(C)=O)[C@@]32C)C2C=CCOC[C@]2([C@@H](C)OC(C)=O)[C@H]1OC(C)=O (stereo partly drawn)
0.43	26	428		CC(=O)O[C@H]1C2[C@@](C)(CCC3C(O)(CCc4ccccc4O)C(C)=C[C@@H](OC(C)=O)[C@@]32C)C2C=CCOC[C@]2([C@@H](C)OC(C)=O)[C@H]1OC(C)=O (stereo partly drawn)
0.95	41	194		CC(=O)O[C@H]1C2[C@@](C)(CCC3C(O)(CCc4ccccc4C)C(C)=C[C@@H](OC(C)=O)[C@@]32C)C2C=CCOC[C@]2([C@@H](C)OC(C)=O)[C@H]1OC(C)=O (stereo partly drawn)
0.1	87	1840		CC(=O)O[C@H]1C2[C@@](C)(CCC3C(O)(CCc4ccccc4C(F)(F)F)C(C)=C[C@@H](OC(C)=O)[C@@]32C)C2C=CCOC[C@]2([C@@H](C)OC(C)=O)[C@H]1OC(C)=O (stereo partly drawn)
	130			COc1ccc(CCC2(O)C(C)=C[C@@H](OC(C)=O)[C@@]3(C)C2CC[C@]2(C)C3[C@H](OC(C)=O)[C@H](OC(C)=O)[C@@]3([C@@H](C)OC(C)=O)COCC=CC23)cc1 (stereo partly drawn)
	270			CC(=O)O[C@H]1C2[C@@](C)(CCC3C(O)(CCCCc4ccccc4)C(C)=C[C@@H](OC(C)=O)[C@@]32C)C2C=CCOC[C@]2([C@@H](C)OC(C)=O)[C@H]1OC(C)=O (stereo partly drawn)
0.75	74	245		CC(=O)O[C@H]1C2[C@@](C)(CCC3C(O)(CCc4ccccc4F)C(C)=C[C@@H](OC(C)=O)[C@@]32C)C2C=CCOC[C@]2([C@@H](C)OC(C)=O)[C@H]1OC(C)=O (stereo partly drawn)
7.2	19	25.6		COc1ccccc1[C@H](C)C[C@]1(O)C(C)=C[C@@H](OC(C)=O)[C@]2(C)C3[C@H](OC(C)=O)[C@H](OC(C)=O)[C@@]4([C@@H](C)OC(C)=O)COCC=CC4[C@]3(C)CCC21 (stereo partly drawn)
1.3	14	142		COc1ccccc1CCC1(O)C(C)=C[C@@H](OC(C)=O)[C@@]2(C)C1CC[C@]1(C)C2[C@H](OC(C)=O)[C@H](OC(C)=O)[C@@]2([C@@H](C)OC(C)=O)COCC=CC12 (stereo partly drawn)
	380			CC(=O)O[C@H]1C2[C@@](C)(CCC3C(O)(Cc4ccccc4)C(C)=C[C@@H](OC(C)=O)[C@@]32C)C2C=CCOC[C@]2([C@@H](C)OC(C)=O)[C@H]1OC(C)=O (stereo partly drawn)
